Assays:
[1] = molecular target: T1, Alpha-1A adrenergic receptor (Homo sapiens, UniProt P35348); assay: Displacement of [3H]prazosin from human adrenergic alpha1A expressed in CHO cells; format: cell-based
T1 sequence (P35348 whole entry): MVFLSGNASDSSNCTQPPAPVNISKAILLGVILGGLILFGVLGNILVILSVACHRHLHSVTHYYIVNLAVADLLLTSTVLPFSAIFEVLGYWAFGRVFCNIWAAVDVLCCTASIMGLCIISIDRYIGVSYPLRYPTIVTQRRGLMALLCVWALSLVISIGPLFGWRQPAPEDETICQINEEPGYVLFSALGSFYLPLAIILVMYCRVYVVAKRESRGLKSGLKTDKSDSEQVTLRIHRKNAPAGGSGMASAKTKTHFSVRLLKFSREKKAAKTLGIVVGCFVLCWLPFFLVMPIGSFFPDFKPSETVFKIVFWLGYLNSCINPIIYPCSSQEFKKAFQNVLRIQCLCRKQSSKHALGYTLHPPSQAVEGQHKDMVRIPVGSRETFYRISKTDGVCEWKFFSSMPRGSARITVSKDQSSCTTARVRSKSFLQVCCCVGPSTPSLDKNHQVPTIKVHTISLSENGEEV
Method in brief: (§1)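 Membranes (30 µg protein) from CHO cells stably expressing each cloned human α1 subtype, labelled with [3H]prazosin. Nonspecific binding with 10 µM phentolamine. Stopped with ice-cold Tris–HCl and filtration on 0.2% polyethyleneimine-treated glass-fibre filters. Ki from IC50 by Cheng–Prusoff, nonlinear fitting. Mean ± SE of 2–3 experiments in triplicate.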

[2] = molecular target: T2, Alpha-1B adrenergic receptor (Homo sapiens, UniProt P35368); assay: Displacement of [3H]prazosin from human adrenergic Alpha-1B expressed in CHO cells; format: cell-based; method in brief: as §1
T2 sequence (P35368 whole entry): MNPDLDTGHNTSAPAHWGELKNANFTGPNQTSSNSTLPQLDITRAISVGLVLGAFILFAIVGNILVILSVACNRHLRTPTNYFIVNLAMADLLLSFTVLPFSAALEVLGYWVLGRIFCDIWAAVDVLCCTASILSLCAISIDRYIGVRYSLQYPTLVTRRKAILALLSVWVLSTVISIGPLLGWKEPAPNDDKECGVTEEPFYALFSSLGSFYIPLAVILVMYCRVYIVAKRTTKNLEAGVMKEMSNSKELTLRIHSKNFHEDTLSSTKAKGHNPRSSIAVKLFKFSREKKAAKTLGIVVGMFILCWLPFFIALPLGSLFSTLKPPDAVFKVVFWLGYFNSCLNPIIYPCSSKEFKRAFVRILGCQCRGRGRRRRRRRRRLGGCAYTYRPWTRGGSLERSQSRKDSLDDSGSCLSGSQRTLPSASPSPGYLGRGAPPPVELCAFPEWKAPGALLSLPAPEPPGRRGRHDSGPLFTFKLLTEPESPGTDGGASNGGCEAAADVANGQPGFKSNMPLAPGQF

[3] = molecular target: T3, Alpha-1D adrenergic receptor (Homo sapiens, UniProt P25100); assay: Displacement of [3H]prazosin from human adrenergic Alpha-1D expressed in CHO cells; format: cell-based; method in brief: as §1
T3 sequence (P25100 whole entry): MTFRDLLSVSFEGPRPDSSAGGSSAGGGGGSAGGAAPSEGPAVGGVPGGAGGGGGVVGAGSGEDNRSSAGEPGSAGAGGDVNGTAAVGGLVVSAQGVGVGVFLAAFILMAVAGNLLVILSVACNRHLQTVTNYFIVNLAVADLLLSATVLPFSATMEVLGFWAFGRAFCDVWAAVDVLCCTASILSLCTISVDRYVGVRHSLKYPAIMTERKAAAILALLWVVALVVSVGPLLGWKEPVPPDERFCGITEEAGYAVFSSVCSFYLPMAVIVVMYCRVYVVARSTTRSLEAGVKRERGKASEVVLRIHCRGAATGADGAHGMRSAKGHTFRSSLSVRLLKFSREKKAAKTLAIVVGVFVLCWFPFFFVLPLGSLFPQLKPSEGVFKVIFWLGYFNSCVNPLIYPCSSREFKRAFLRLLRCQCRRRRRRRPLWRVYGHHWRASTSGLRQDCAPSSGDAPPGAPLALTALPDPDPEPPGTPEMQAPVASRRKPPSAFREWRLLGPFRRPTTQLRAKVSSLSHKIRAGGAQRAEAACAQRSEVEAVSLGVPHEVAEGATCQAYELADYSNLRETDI

[4] = molecular target: T4, 5-hydroxytryptamine receptor 1A (Homo sapiens, UniProt P08908); assay: Displacement of [3H]8-OH-DPAT from human adrenergic 5HT1A expressed in human HeLa cells; format: cell-based
T4 sequence (P08908 whole entry): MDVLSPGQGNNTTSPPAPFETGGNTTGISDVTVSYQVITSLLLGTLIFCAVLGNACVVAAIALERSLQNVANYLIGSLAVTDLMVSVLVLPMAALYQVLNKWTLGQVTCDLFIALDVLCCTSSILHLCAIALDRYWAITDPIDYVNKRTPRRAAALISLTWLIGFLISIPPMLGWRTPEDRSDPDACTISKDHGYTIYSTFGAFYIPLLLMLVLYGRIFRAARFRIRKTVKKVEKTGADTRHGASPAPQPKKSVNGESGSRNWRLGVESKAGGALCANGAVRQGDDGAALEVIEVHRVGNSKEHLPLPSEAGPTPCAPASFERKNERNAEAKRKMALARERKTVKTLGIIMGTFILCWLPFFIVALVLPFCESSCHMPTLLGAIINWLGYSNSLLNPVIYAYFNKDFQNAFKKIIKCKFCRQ
Method in brief: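 HeLa cells stably carrying human 5-HT1A clone G-21, grown in DMEM with 10% FCS. Membranes in 50 mM Tris–HCl pH 7.4, 2.5 mM MgCl2, 10 µM pargyline, with 0.7–1.4 nM [3H]8-OH-DPAT for 30 min at 30 °C. Nonspecific binding with 10 µM 5-HT. Filtration stop. Ki by Cheng–Prusoff. Mean ± SE of 2–3 experiments in triplicate.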

[5] = molecular target: T5, Alpha-1A adrenergic receptor (Rattus norvegicus) (UniProt P43140); assay: Antagonist activity at adrenergic alpha1A receptor in Wistar rat vas deference assessed as inhibition of (-)-noradrenaline-indcuced contraction; format: functional
T5 sequence (whole entry): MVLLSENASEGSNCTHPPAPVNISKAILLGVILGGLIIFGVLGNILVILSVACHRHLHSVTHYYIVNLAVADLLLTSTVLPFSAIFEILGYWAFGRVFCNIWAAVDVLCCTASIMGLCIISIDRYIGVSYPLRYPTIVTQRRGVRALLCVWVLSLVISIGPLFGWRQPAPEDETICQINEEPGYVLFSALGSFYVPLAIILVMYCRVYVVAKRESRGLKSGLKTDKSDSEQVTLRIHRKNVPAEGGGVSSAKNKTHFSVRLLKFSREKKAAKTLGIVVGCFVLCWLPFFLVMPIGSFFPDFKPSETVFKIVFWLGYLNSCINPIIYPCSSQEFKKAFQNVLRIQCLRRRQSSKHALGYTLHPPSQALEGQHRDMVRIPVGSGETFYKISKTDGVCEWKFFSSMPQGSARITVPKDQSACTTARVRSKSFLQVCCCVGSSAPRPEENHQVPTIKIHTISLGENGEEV
Method in brief: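 Tissue in Tyrode with 0.1 µM cocaine, equilibrated 60 min with washes every 15 min, primed twice with 10 µM noradrenaline. A noradrenaline curve gave the basal response. Antagonist 30 min, then 30 min washing, then a new agonist curve.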

[6] = molecular target: T6, Alpha-1B adrenergic receptor (Rattus norvegicus) (UniProt P15823); assay: Antagonist activity at adrenergic Alpha-1B receptor in Wistar rat spleen assessed as inhibition of […]-indcuced contraction; format: functional, tissue-based
T6 sequence (whole entry): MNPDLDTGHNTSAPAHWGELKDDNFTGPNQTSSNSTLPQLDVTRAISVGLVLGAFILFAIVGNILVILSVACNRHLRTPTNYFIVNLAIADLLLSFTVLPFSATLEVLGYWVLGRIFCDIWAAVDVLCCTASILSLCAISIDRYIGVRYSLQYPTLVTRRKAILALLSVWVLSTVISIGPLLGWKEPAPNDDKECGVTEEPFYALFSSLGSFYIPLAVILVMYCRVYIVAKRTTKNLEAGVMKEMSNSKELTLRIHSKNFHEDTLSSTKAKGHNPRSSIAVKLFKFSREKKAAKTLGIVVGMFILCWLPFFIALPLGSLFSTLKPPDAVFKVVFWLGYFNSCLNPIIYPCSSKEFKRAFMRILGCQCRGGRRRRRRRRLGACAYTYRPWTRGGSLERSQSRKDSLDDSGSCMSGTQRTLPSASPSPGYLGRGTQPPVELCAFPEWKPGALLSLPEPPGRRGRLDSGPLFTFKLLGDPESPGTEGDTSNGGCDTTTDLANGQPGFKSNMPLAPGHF

[7] = molecular target: T7, Alpha-1D adrenergic receptor (Rattus norvegicus) (UniProt P23944); assay: Antagonist activity at adrenergic Alpha-1D receptor in Wistar rat thoracic aorta assessed as inhibition of (-)-noradrenaline-indcuced contraction; format: functional, tissue-based
T7 sequence (whole entry): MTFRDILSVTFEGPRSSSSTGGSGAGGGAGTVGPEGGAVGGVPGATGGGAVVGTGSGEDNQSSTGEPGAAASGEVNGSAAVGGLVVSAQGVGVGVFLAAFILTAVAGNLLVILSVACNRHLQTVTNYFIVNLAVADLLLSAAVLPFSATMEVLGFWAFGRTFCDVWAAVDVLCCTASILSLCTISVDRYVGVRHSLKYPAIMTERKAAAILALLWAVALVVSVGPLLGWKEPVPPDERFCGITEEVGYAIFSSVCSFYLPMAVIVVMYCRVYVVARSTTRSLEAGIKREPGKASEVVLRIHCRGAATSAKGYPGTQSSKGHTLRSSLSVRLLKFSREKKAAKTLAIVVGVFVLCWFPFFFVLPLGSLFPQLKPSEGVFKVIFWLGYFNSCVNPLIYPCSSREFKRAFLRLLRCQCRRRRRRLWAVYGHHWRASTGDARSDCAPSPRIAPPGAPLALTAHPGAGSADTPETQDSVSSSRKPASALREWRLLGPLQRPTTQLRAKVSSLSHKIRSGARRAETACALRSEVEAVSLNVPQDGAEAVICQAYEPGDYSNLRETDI

Row | Compound | Ki [1] | Ki [2] | Ki [3] | Ki [4] | pKb [5] | pKb [6] | pKb [7]
1 | CCOc1cccc(OCC)c1OCCNCCOc1ccccc1OCc1ccccc1 | 3.16 nM | 0.794 nM | 0.389 nM | 31.6 nM | 7.92 | 8.57 | 8.03
2 | c1ccc(COc2ccccc2OCCNCCOc2ccccc2)cc1 | 10 nM | 100 nM | 17.8 nM | 7.94 nM | 7.65 | 7.74 | 7.32
3 | Cc1cccc(C)c1OCCNCCOc1ccccc1OCc1ccccc1 | 7.94 nM | 100 nM | 14.1 nM | 15.8 nM | 7.33 | 7.78 | 7.59
4 | COc1cccc(OC)c1OCCNCC1COc2ccccc2O1 (configuration not stated) |  |  |  |  | 9.51 | 8.16 | 8.8
5 | COc1cccc(OC)c1OCCNCCOc1ccccc1OCc1ccccc1 |  |  |  |  | 8.39 | 8.3 | 9.37
6 | COc1cccc(Cl)c1OCCNCCOc1ccccc1OCc1ccccc1 | 2.51 nM | 7.94 nM | 0.741 nM | 31.6 nM | 8.16 | 7.84 | 8.74
7 | CCOc1ccccc1OCCNCCOc1ccccc1OCc1ccccc1 | 2 nM | 12.6 nM | 3.72 nM | 5.01 nM | 8.03 | 7.94 | 8.35
8 | COc1cccc(OC)c1SCCNCCOc1ccccc1OCc1ccccc1 | 3.16 nM | 0.501 nM | 0.178 nM | 15.8 nM | 8.74 | 8.57 | 9.47

More lines, now with the values ahead:

Row | Ki [1] | Ki [2] | Ki [3] | Ki [4] | pKb [5] | pKb [6] | pKb [7] | Compound
9 | 9.77 nM | 6.92 nM | 1.2 nM | 2.51 nM | 7.8 | 7.34 | 8.12 | COc1cccc(OC)c1CCCNCCOc1ccccc1OCc1ccccc1
10 | 3.16 nM | 20 nM | 3.98 nM | 2.51 nM | 7.95 | 7.89 | 8.08 | COc1ccccc1OCCNCCOc1ccccc1OCc1ccccc1
11 | 6.31 nM | 79.4 nM | 7.08 nM | 31.6 nM | 6.57 | 7.75 | 8.02 | Clc1cccc(Cl)c1OCCNCCOc1ccccc1OCc1ccccc1
12 | 2.51 nM | 5.01 nM | 0.912 nM | 3.98 nM | 8.35 | 7.91 | 8.36 | COc1cccc(C)c1OCCNCCOc1ccccc1OCc1ccccc1
13 | 5.01 nM | 100 nM | 15.1 nM | 12.6 nM | 7.44 | 7.02 | 7.44 | Oc1cccc(O)c1OCCNCCOc1ccccc1OCc1ccccc1
14 | 1.12 nM | 5.01 nM | 0.513 nM | 15.8 nM | 8.41 | 8.19 | 8.92 | COc1cccc([N+](=O)[O-])c1OCCNCCOc1ccccc1OCc1ccccc1
15 | 20 nM | 15.8 nM | 2.75 nM | 3.16 nM | 7.95 | 7.65 | 7.49 | COc1cccc(OC)c1[S+]([O-])CCNCCOc1ccccc1OCc1ccccc1 (configuration not stated)

— ChEMBL document CHEMBL1250525, “Structure-activity relationships in 1,4-benzodioxan-related compounds. 10. Novel α1-adrenoreceptor antagonists related to openphendioxan: synthesis, biological evaluation, and α1d computational study” (Bioorg Med Chem, 2010)
